Measured values published in ChEMBL document CHEMBL1156002, “Synthesis, Raman, FT-IR, NMR spectroscopic characterization, antimicrobial activity, cytotoxicity and DNA binding of new mixed aza-oxo-thia macrocyclic compounds” (2009).
Converted amounts (≈) assume the structure as drawn. The source made the active and inactive calls. The rule behind the calls is not given here.

Columns and labels:
[1] = tested on: Mycolicibacterium smegmatis; assay: Antibacterial activity against Mycobacterium smegmatis CCM 2067 after 24 hrs by broth micro dilution method; assay type: functional; conditions: CCM 2067, 24 h
Kluyveromyces marxianus = assay: Antifungal activity against Kluyveromyces fragilis NRRL 2415 after 24 hrs by broth micro dilution method; assay type: functional; conditions: NRRL 2415, 24 h
Method in brief: (§1)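 Broth microdilution was run in cation-adjusted Mueller Hinton Broth. Compounds were dissolved in DMSO at 2 mg mL^-1 and serially diluted two-fold. Yeast precultures were grown in Malt Extract Broth for 48 h. The final inoculum was about 10⁶ cfu mL^-1, and plates were incubated at 37 °C for 24 h. The MIC was read from this series.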

A549 [2] = assay: Cytotoxicity against human A549 cells assessed as cell viability at 0.1 uM after 24 hrs by MTT assay; assay type: functional; conditions: A549, 24 h, read-out: Activity
Method in brief: (§2)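 Cells were seeded at 3.10³–5.10³ per well in RPMI 1640 with 10% FBS, 4 mM L-glutamine and penicillin/streptomycin, then held 24 h at 37 °C under 5% CO₂. Ligands (DMSO, final 0.5% v/v) were added at 0.1–100 for 24 or 48 h. MTT was added for 4 h and dissolved in 50% DMF/5% SDS. A570 was read, and cytotoxicity was calculated as 100×(OD treated/OD untreated).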

[3] = Cytotoxicity against human 23132/87 cells assessed as cell viability at 0.1 uM after 48 hrs by MTT assay; assay type: functional; conditions: 23132-87, 48 h, read-out: Activity; method in brief: as §2
A549 [4] = assay: Induction of apoptosis in human A549 cells assessed as DNA fragmentation at 100 uM after 24 hrs by DNA fragmentation assay; assay type: functional, cell-based
Method in brief: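 10 × 10⁴ cells were seeded in 6-well plates and treated with ligand for 24 h. Cells were then collected and washed in PBS, and DNA was extracted with a kit. Extracts were run on 1.5% agarose alongside a 100 bp marker, an untreated control and DMSO-treated controls, and ladders were visualized under UV.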

Klebsiella pneumoniae = assay: Antibacterial activity against Klebsiella pneumoniae UC57 after 24 hrs by broth micro dilution method; assay type: functional; conditions: UC57, 24 h
Escherichia coli = assay: Antibacterial activity against Escherichia coli ATCC 11230 after 24 hrs by broth micro dilution method; assay type: functional; conditions: ATCC 11230, 24 h
[5] = tested on: Mycolicibacterium smegmatis; assay: Antibacterial activity against Mycobacterium smegmatis CCM 2067 after 24 hrs by agar disk diffusion assay; assay type: functional
Method in brief: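 Disk diffusion with sterile 6 mm discs loaded with DMSO solutions of the test agents and placed on inoculated agar. Bacteria were pre-grown in Nutrient Broth at 30 °C for 24 h, and plates were incubated at 35 °C for 24 h. Each plate carried a reference antibiotic disc matched to the organism, and a DMSO-only solvent control was run.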

A549 [6] = assay: Cytotoxicity against human A549 cells assessed as cell viability at 1 uM after 24 hrs by MTT assay; assay type: functional; conditions: A549, 24 h, read-out: Activity; method in brief: as §2
Micrococcus luteus = assay: Antibacterial activity against Micrococcus luteus La 2971 after 24 hrs by broth micro dilution method; assay type: functional; conditions: La 2971, 24 h
Pseudomonas aeruginosa = assay: Antibacterial activity against Pseudomonas aeruginosa ATCC 27853 after 24 hrs by broth micro dilution method; assay type: functional; conditions: ATCC 27853, 24 h
A549 [7] = assay: Induction of apoptosis in human A549 cells assessed as change in nuclear appearance at 100 uM after 24 hrs by hoechst nuclear staining; assay type: functional, cell-based
Method in brief: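 Cells grown in 6-well plates were treated for 24 h, washed three times in PBS and fixed in ice-cold methanol for 10 min. They were stained with Hoechst 33258 for 5 min, destained in double-distilled water for 5 min and examined by fluorescence microscopy. Untreated and DMSO-treated cells served as controls.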

A549 [8] = assay: Cytotoxicity against human A549 cells assessed as cell viability at 10 uM after 24 hrs by MTT assay; assay type: functional; conditions: A549, 24 h, read-out: Activity; method in brief: as §2
[9] = tested on: Hanseniaspora guilliermondii; assay: Antifungal activity against Hanseniaspora guilliermondii DSM 3432 after 24 hrs by broth micro dilution method; assay type: functional; conditions: DSM 3432, 24 h; method in brief: as §1
Debaryomyces hansenii = assay: Antifungal activity against Debaryomyces hansenii DSM 70238 after 24 hrs by broth micro dilution method; assay type: functional; conditions: DSM 70238, 24 h; method in brief: as §1

SMILES	MIC [1] [µg/mL]	MIC (Kluyveromyces marxianus) [µg/mL]	viability at 0.1 µM (A549 [2]) [%]	viability at 0.1 µM [3] [%]	Activity (A549 [4])	MIC (Klebsiella pneumoniae) [µg/mL]	MIC (Escherichia coli) [µg/mL]	inhibition zone (IZ) [5] [mm]	viability at 1 µM (A549 [6]) [%]	MIC (Micrococcus luteus) [µg/mL]	MIC (Pseudomonas aeruginosa) [µg/mL]	Activity (A549 [7])	viability at 10 µM (A549 [8]) [%]	MIC [9] [µg/mL]	MIC (Debaryomyces hansenii) [µg/mL]
O=C1CCSSCCC(=O)Nc2nc(nc(-c3ccccc3)n2)NC(=O)CCSSCCC(=O)Nc2nc(nc(-c3ccccc3)n2)N1	25 (≈ 34.6 µM)	1.56 (≈ 2.16 µM)	> 86	> 86	inactive	6.25 (≈ 8.65 µM)	25 (≈ 34.6 µM)	11	> 86	6.25 (≈ 8.65 µM)	25 (≈ 34.6 µM)	inactive	> 86	1.56 (≈ 2.16 µM)	1.56 (≈ 2.16 µM)
O=C1CCSCCC(=O)Nc2nc(nc(-c3ccccc3)n2)NC(=O)CCSCCC(=O)Nc2nc(nc(-c3ccccc3)n2)N1	50 (≈ 75.9 µM)	6.25 (≈ 9.49 µM)	> 86	> 86	inactive	12.5 (≈ 19 µM)	25 (≈ 37.9 µM)	9	> 86	12.5 (≈ 19 µM)	25 (≈ 37.9 µM)	inactive	> 86	1.56 (≈ 2.37 µM)	3.12 (≈ 4.74 µM)
O=C1CSCC(=O)Nc2nc(nc(-c3ccccc3)n2)NC(=O)CSCC(=O)Nc2nc(nc(-c3ccccc3)n2)N1	25 (≈ 41.5 µM)	6.25 (≈ 10.4 µM)	> 86	> 86	inactive	12.5 (≈ 20.7 µM)	25 (≈ 41.5 µM)	10	> 86	12.5 (≈ 20.7 µM)	50 (≈ 83 µM)	inactive	> 86	1.56 (≈ 2.59 µM)	3.12 (≈ 5.19 µM)
O=C1CSSCC(=O)Nc2nc(nc(-c3ccccc3)n2)NC(=O)CSSCC(=O)Nc2nc(nc(-c3ccccc3)n2)N1	25 (≈ 37.5 µM)	1.56 (≈ 2.34 µM)	> 86	> 86	inactive	6.25 (≈ 9.37 µM)	25 (≈ 37.5 µM)	10	> 86	3.12 (≈ 4.69 µM)	25 (≈ 37.5 µM)	inactive	> 86	1.56 (≈ 2.34 µM)	1.56 (≈ 2.34 µM)
